Laboratory results: ChEMBL document CHEMBL4190388, “Discovery and Optimization of Indolyl-Containing 4-Hydroxy-2-Pyridone Type II DNA Topoisomerase Inhibitors Active against Multidrug Resistant Gram-negative Bacteria” (J Med Chem, 2018)
In brackets after ≈: the same amount, converted by molar mass.

Experiments:
[1] = system: Escherichia coli; assay: Antibacterial activity against fluoroquinolone resistant Escherichia coli SKM18 by CLSI M100-S17 protocol based method; type: functional
[2] = system: Escherichia coli; assay: Antibacterial activity against wild type Escherichia coli ATCC 25922 by CLSI M100-S17 protocol based method; type: functional
[3] = system: Escherichia coli; assay: Antibacterial activity against quinolone resistance Escherichia coli isolate ELZ4251 harboring gyrA/parC mutant by CLSI M100-S17 protocol based method; type: functional
[4] = system: Acinetobacter baumannii; assay: Antibacterial activity against wild type Acinetobacter baumannii ATCC BAA-747 by CLSI M100-S17 protocol based method; type: functional
[5] = system: Acinetobacter baumannii; assay: Antibacterial activity against fluoroquinolone resistant Acinetobacter baumannii isolate MMX2240 by CLSI M100-S17 protocol based method; type: functional
[6] = system: Klebsiella pneumoniae; assay: Antibacterial activity against wild type Klebsiella pneumoniae ATCC 35657 by CLSI M100-S17 protocol based method; type: functional
[7] = system: Escherichia coli; assay: Antibacterial activity against wild type Escherichia coli ATCC 25922 in presence of HSA by CLSI M100-S17 protocol based method; type: functional
[8] = system: Escherichia coli; assay: Selectivity ratio of MIC for wild type Escherichia coli ATCC 25922 in presence of HSA to MIC for wild type Escherichia coli ATCC 25922; type: functional
[9] = Inhibition of His tagged Escherichia coli ATCC 25922 DNA gyrase A expressed in Escherichia coli BL21 (DE3) pLysS cells assessed as reduction in enzyme-mediated supercoiling of relaxed plasmid DNA pNO1 after 30 mins in presence of biotinylated TFO1 by fluorescence assay
[10] = Inhibition of Escherichia coli DNA topoisomerase 4 assessed as reduction in decatenation activity using kinetoplast concatenated DNA as substrate after 30 mins by picogreen dye based fluorescence assay
[11] = system: Mus musculus; assay: Terminal half life in CD1 mouse plasma at 10 mg/kg, iv by LC-MS/MS analysis; type: ADME, organism-based; conditions: in vivo
[12] = system: Mus musculus; assay: AUC (0 to 24 hrs) in CD1 mouse plasma at 10 mg/kg, iv by LC-MS/MS analysis; type: ADME, organism-based; set-up: time < 24 hr, dose 10 mg/kg, route intravenous; conditions: in vivo
Procedure, shortened: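 CD-1 mice given a single 10 mg/kg iv dose (n = 3), in either 10% DMSO plus 1% Tween 80 in pH 8.0 phosphate buffer or 20% (2-hydroxypropyl)-β-cyclodextrin in pH 4.0 citrate buffer; plasma exposure measured.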

[13] = system: Mus musculus; assay: Volume of distribution at steady state in CD1 mouse plasma at 10 mg/kg, iv by LC-MS/MS analysis; type: ADME, organism-based; conditions: in vivo
[14] = Oral bioavailability in CD1 mouse plasma by LC-MS/MS analysis; type: ADME, organism-based
[15] = Fraction unbound in mouse plasma at 1 uM by equilibrium dialysis method; type: ADME, cell-free

Structure (SMILES) | MIC [1] [µg/mL] | MIC [2] [µg/mL] | MIC [3] [µg/mL] | MIC [4] [µg/mL] | MIC [5] [µg/mL] | MIC [6] [µg/mL] | MIC [7] [µg/mL] | Ratio [8] | IC50 [9] [µM] | IC50 [10] [µM] | beta t1/2 [11] [h] | AUC [12] [ng·h/mL] | Vdss [13] [L/kg] | bioavailability [14] [%] | Fu [15]
CCc1c(-c2ccc3c(ccn3C)c2)[nH]c(=O)c(C(=O)O)c1O | 3.1 (≈ 9.93 µM) | 0.78 (≈ 2.5 µM) | 6.3 (≈ 20.2 µM) | 0.78 (≈ 2.5 µM) | 0.78 (≈ 2.5 µM) | 3.1 (≈ 9.93 µM) | > 62.5 | >40 | – | – | – | – | – | – | –
CCc1c(-c2ccc3c(c2)cc(C)n3C)[nH]c(=O)c(C(=O)O)c1O | > 62.5 | 1.6 (≈ 4.9 µM) | 62.5 (≈ 192 µM) | – | – | – | > 62.5 | >40 | – | – | – | – | – | – | –
CCc1c(-c2ccc3c(c2)cc(CN(C)C)n3C)[nH]c(=O)c(C(=O)O)c1O | 6.3 (≈ 17.1 µM) | 0.39 (≈ 1.06 µM) | 6.3 (≈ 17.1 µM) | 0.78 (≈ 2.11 µM) | 3.1 (≈ 8.39 µM) | 0.78 (≈ 2.11 µM) | 3.1 | 2 - 4 | – | – | – | – | – | – | –
CC(C)NCc1cc2cc3c(cc2n1C)OCCc1c-3[nH]c(=O)c(C(=O)O)c1O | 0.49 (≈ 1.23 µM) | 0.49 (≈ 1.23 µM) | 1 (≈ 2.52 µM) | 3.9 (≈ 9.81 µM) | 6.3 (≈ 15.9 µM) | 1.6 (≈ 4.03 µM) | 2 | 2 - 4 | – | – | – | – | – | – | –
CCNCc1cc2cc3c(cc2n1C)Cc1c-3[nH]c(=O)c(C(=O)O)c1O | > 62.5 | > 62.5 | – | – | – | – | – | – | > 11.1 | > 11.1 | – | – | – | – | –
Cn1c(CNC2(C)CCC2)cc2cc3c(cc21)CCCc1c-3[nH]c(=O)c(C(=O)O)c1O | 1 (≈ 2.37 µM) | 1 (≈ 2.37 µM) | – | 0.5 (≈ 1.19 µM) | 1 (≈ 2.37 µM) | 1 (≈ 2.37 µM) | 7.8 | 4 - 16 | – | – | 3.1 | 4580 | 7.1 | 65 | 0.047
CCNCc1cc2c3c(ccc2n1C)-c1[nH]c(=O)c(C(=O)O)c(O)c1CCC3 | 6.3 (≈ 16.5 µM) | 12.5 (≈ 32.8 µM) | – | – | – | – | – | – | – | 19 | – | – | – | – | –
CCNCc1cc2cc3c(cc2n1C)SCCc1c-3[nH]c(=O)c(C(=O)O)c1O | 0.5 (≈ 1.25 µM) | 1 (≈ 2.5 µM) | 1.6 (≈ 4.01 µM) | 3.9 (≈ 9.76 µM) | 3.9 (≈ 9.76 µM) | 1 (≈ 2.5 µM) | 15.6 | 8 - 16 | – | – | – | – | – | – | –
CNCc1cc2cc3c(cc2n1C)SCCc1c-3[nH]c(=O)c(C(=O)O)c1O | 0.49 (≈ 1.27 µM) | 1 (≈ 2.59 µM) | 1.6 (≈ 4.15 µM) | 3.9 (≈ 10.1 µM) | 7.8 (≈ 20.2 µM) | 1 (≈ 2.59 µM) | 7.8 | 8 - 16 | – | – | – | – | – | – | –
